Most compounds without a hit are left out; they make up all but 1.8% or so of the library.
HTRA1 inh: HTRA1 (human) protease inhibition | recombinant HTRA1, FP-rhodamine activity-based probe, fluorescence polarization | inhibition, % at 5.96 µM | 340,000 tested, 0.5% active | AID 504803; in the data active = inhibition above about 36%
PME-1 inh: blocks human protein phosphatase methylesterase 1. inhibition, % at 5.9 µM. Q9Y570. 320,000 tested, 0.53% active. recombinant PME-1, FP-Rh probe fluorescence polarization. AID 2130;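 active = inhibition above the campaign mean of all compounds plus 3 SD, cut at about 26% in these data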;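 note: competitive labeling of PME-1 active site by serine hydrolase directed probe; inhibitors block probe labeling so polarization falls and inhibition rises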
mABHD4 FP: inhibitors of mouse ABHD4 | Q8VD66 | purified mABHD4, FP-Rh probe fluorescence polarization | inhibition, % at 8.92 µM | 370,000 tested, 0.54% active;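 active = inhibition exceeding the mean over every tested compound plus 3 SD, cut at about 30% in these data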
Target sequence (Q8VD66 whole entry, looked up): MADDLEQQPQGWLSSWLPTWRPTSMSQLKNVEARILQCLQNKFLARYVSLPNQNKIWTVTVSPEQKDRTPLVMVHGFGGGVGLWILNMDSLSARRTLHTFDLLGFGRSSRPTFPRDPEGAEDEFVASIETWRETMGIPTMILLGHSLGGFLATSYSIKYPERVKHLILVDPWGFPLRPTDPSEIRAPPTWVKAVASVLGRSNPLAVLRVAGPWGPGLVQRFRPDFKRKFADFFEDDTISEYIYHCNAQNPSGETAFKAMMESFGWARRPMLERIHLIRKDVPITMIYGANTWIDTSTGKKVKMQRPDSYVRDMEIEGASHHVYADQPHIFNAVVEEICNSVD
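Assay system: mouse ABHD4 enzyme, wild type / Also added: fluorescent activity-based probe FP-Rh / Doses: single nominal dose of 8.92 µM, 0.89% DMSO final / Timing: 45 min compound pre-incubation plus 60 min probe step, 25 °C / Signal: FP readout, ex 525 nm / em 598 nm / Control set: S159A mutant/DMSO as 100%, compound-well median as 0%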
Fam108B counter: blocks mouse Fam108B hydrolase in RBBP9 counter-screen; recombinant Fam108B, FP-Rh probe fluorescence polarization; inhibition, % at 9.51 µM; 300,000 tested, 0.33% active;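 active = inhibition above the screen mean inhibition plus 3 SD, computed separately per campaign, cut at about 18% in these data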;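 note: inhibitors lower polarization as less probe binds the enzyme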
TCR CD3 inh: inhibitors of human TCR-CD3 interaction. AID 651800. inhibition, % at 9.4 µM. 360,000 tested, 0.37% active. TAMRA-labeled TCR probe fluorescence, biochemical; in the data active = inhibition above about 19%;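 note: recombinant mutant TCR 2C K166C tagged with TAMRA read by polarization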
SIAE inh: inhibitors of human sialic acid acetylesterase SIAE; SIAE FP-Rh probe binding, fluorescence polarization; 370,000 tested, 0.69% active; inhibition, % at 9.66 µM;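 active = inhibition above a cutoff: mean of compounds within the control limits plus 3 SD of those, cut at about 17% in these data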
Fam108b confirm: Fam108b (mouse) hydrolase inhibition, confirmation assay | 930 tested, 44% active | inhibition, % at 9.51 µM | shares compounds with Fam108B counter | recombinant Fam108b, FP-Rh probe fluorescence polarization;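 active = inhibition above a limit from the primary screen, the mean over all compounds plus 3 SD, cut at about 19% in these data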;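 note: inhibitors free the probe so polarization falls as inhibition rises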
Fam108b inh: mouse ABHD17B inhibition; shares compounds with Fam108B counter; recombinant Fam108b, gel-based ABPP, fluorophosphonate probe; AID 588649; inhibition, % at 20 µM; 260 tested, 44% active; in the data active = inhibition above about 40%
Numbers stand for hits; n = inactive; x = not tested or not shown; ! = not active in a repeat.

SMILES	HTRA1 inh	PME-1 inh	mABHD4 FP	Fam108B counter	TCR CD3 inh	SIAE inh	Fam108b confirm	others
O=C(Nc1ccc(Cl)cc1)c1cc2c(cc1O)[nH]c1ccccc12	n	n	n	25	n	51	n
NNC(=O)c1ccc(O)cc1O	n	n	n	n	n	n	x
CCc1nc2c(OCc3ccc(C(=O)OC)cc3)cccn2c1N(C)C(=O)c1ccc(C)cc1	x	x	n	x	n	n	x
O=C(Nc1nc(-c2ccccc2)cs1)c1ccc(=O)[nH]c1	n	n	n	n	n	n	x
Cc1ccc(S(=O)(=O)N=C2C=C(Sc3ncn[nH]3)C(=O)c3ccccc32)c(C)c1	x	x	x	x	x	x	x	Fam108b inh=95
C=CCNc1nc(NCCOC)c2sc(-c3ccccc3)cc2n1	x	x	n	x	n	n	x
CCc1ccc(S(=O)(=O)N=C2C=C(Sc3ncn[nH]3)C(=O)c3ccccc32)cc1	x	x	x	x	x	x	x	Fam108b inh=60
Cc1cc(C)c(S(=O)(=O)/N=C2/C=C(Sc3ncn[nH]3)C(=O)c3ccccc32)cc1C	n	31	43	52	n	20	28
CCOc1ccc2[nH]c(C(=O)N/N=C/c3cc(OC)c(OC)c(OC)c3)cc2c1	n	n	n	29	n	n	n
Cc1ccc(NC(=O)COC(=O)CC2SC(N3CCCC3)=NC2=O)cc1 (configuration not stated)	n	n	n	x	n	n	x
COc1cc(/C=N/NC(=O)c2cc3ccccc3[nH]2)ccc1O	n	36	n	20	n	n	19
CCOc1ccc(S(=O)(=O)Nc2cc(Sc3ncn[nH]3)c3oc(=O)sc3c2)cc1	x	n	x	n	x	x	x
FC(F)(F)c1ccccc1C(C#Cc1ccccc1)NCc1ccc2c(c1)OCO2 (configuration not stated)	x	x	n	x	x	n	x
CN(c1ccccc1)S(=O)(=O)c1ccc(NC(=O)c2ccc(-c3ccccc3)cc2)cc1	n	64	n	45	63	n	80	Fam108b inh=95
O=S(=O)(O)c1cc(O)c2c(O)c(N=Nc3cc(Cl)ccc3O)c(S(=O)(=O)O)cc2c1	n	n	x	24	x	x	n
COc1ccc2c(c1)CCCN2C(=O)C1CCCN(S(=O)(=O)c2ccc(C(C)(C)C)cc2)C1 (configuration not stated)	x	x	n	x	x	n	x
CCCCn1c(N)c(N(CCOC)C(=O)CSCc2ccccc2C)c(=O)[nH]c1=O	n	n	n	27	n	n	n
Nc1nc2ccccc2n1N=Cc1ccc(Br)cc1	x	x	x	x	x	x	x	Fam108b inh=n
COc1ccc(-c2ccc3c(c2)O[C@@H](CN(C)C(=O)c2ccccc2F)[C@@H](C)CN([C@@H](C)CO)S3(=O)=O)cc1	n	x	n	x	n	n	x
Cc1ccccc1-c1nc2sc3c(c2c(=O)o1)CCC3	n	n	n	21	n	n	n
O=C(c1ccc(OCCN2CCCCC2)cc1)c1c(-c2ccc(O)cc2)sc2cc(O)ccc12	n	n	n	21	n	27!	24!
COC(=O)C1=C(O)/C(=C\c2ccc(CNC(=O)C(=O)Nc3ccc(C)c(C)c3)o2)N=C1C	n	n	n	n	n	n	x
N#CCN(CC#N)C(=O)C1c2ccccc2Oc2ccccc21	n	77	n	91	n	n	n
O=C(Nc1ccc(NC(=O)c2ccco2)cc1)c1ccco1	n	n	n	n	n	n	x
N#CC1=C(c2ccccc2)/C(=C/c2ccccc2)OC1=O	n	n	n	19	n	n	23
SMILES	HTRA1 inh	PME-1 inh	mABHD4 FP	Fam108B counter	TCR CD3 inh	SIAE inh	Fam108b confirm	others
CCCCNC(=O)c1sc(=S)n2c1[nH]c(=O)c1ccccc12	n	n	n	27	n	n	32	Fam108b inh=n
COc1cc(C2Nc3cccc4cccc(c34)N2)cc(OC)c1OC(C)=O	n	n	n	34	n	n	n
O=C(NC1CCCCC1)C1c2ccccc2OCC(=O)N1Cc1ccc2c(c1)OCO2 (configuration not stated)	x	x	n	x	n	n	x
O=C(NC1CCCCC1)c1sc(=S)n2c1[nH]c(=O)c1ccccc12	n	n	n	35	n	n	32	Fam108b inh=85
O=C1C(Nc2cccc(O)c2)=C(N2CCCCC2)C(=O)c2ccccc21	n	n	n	20	n	n	21
Cn1c(=O)n(C)c2cc(CNC(=O)[C@H]3O[C@@H](n4cnc5c(N)ncnc54)[C@H](O)[C@@H]3O)ccc21	x	x	n	x	n	n	x
COc1ccc(N=Nc2nc3cc(Br)c(Br)cc3n2C)c(OC)c1	n	61	n	31	n	n	n
CN(Cc1c(F)cccc1Cl)C(=O)CNC(=O)c1sc2ccccc2c1Cl	n	n	n	n	n	n	x

High-throughput results as filed in PubChem BioAssay.
